Laboratory results from ChEMBL document CHEMBL4627266, “Design and biological evaluation of a novel type of potential multi-targeting antimicrobial sulfanilamide hybrids in combination of pyrimidine and azoles” (Bioorg Med Chem Lett, 2020).
≈ marks a conversion by molar mass, not a printed value. Calls of active or inactive are those of the source. The calls are words filed in the database; no cut-off is given here.

Tests used:
Staphylococcus aureus [1] = assay: Antibacterial activity against methicillin-resistant Staphylococcus aureus by two fold serial microbroth dilution method; type: functional
Method in brief: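 Two-fold serial microbroth dilution in microdilution plates, run per CLSI, with clinical antibacterial drugs as positive controls. The MRSA strain was a drug-resistant clinical isolate from infected patients. MIC (μg/mL) was read as the lowest concentration giving complete inhibition of visible bacterial growth.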

Staphylococcus aureus [2] = assay: Antibacterial activity against Staphylococcus aureus by two fold serial microbroth dilution method; type: functional
Method in brief: (§1)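 Two-fold serial dilution in microdilution plates (micro broth dilution) following CLSI. Panel includes clinical drug-resistant isolates and ATCC reference strains. Clinical drugs were run as positive controls.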

Staphylococcus aureus [3] = assay: Antibacterial activity against Staphylococcus aureus ATCC 25923 by two fold serial microbroth dilution method; type: functional; method in brief: as §1
Enterococcus faecalis [4] = assay: Antibacterial activity against Enterococcus faecalis by two fold serial microbroth dilution method; type: functional; method in brief: as §1
Klebsiella pneumoniae = assay: Antibacterial activity against Klebsiella pneumoniae by two fold serial microbroth dilution method; type: functional; method in brief: as §1
Escherichia coli [5] = assay: Antibacterial activity against Escherichia coli by two fold serial microbroth dilution method; type: functional; method in brief: as §1
Escherichia coli [6] = assay: Antibacterial activity against Escherichia coli ATCC 25922 by two fold serial microbroth dilution method; type: functional; method in brief: as §1
Pseudomonas aeruginosa [7] = assay: Antibacterial activity against Pseudomonas aeruginosa by two fold serial microbroth dilution method; type: functional; method in brief: as §1
Pseudomonas aeruginosa [8] = assay: Antibacterial activity against Pseudomonas aeruginosa ATCC 27853 by two fold serial microbroth dilution method; type: functional; method in brief: as §1
Acinetobacter baumannii = assay: Antibacterial activity against Acinetobacter baumannii by two fold serial microbroth dilution method; type: functional; method in brief: as §1
Staphylococcus aureus [9] = assay: Antibacterial activity against Staphylococcus aureus ATCC 29213 by two fold serial microbroth dilution method; type: functional; method in brief: as §1
Candida albicans = assay: Antifungal activity against Candida albicans by two fold serial microbroth dilution method; type: functional
Method in brief: (§2)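 Antifungal MIC by two-fold serial dilution following CLSI, with a clinical drug as positive control. Panel includes clinical drug-resistant fungal isolates.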

Candida tropicalis = assay: Antifungal activity against Candida tropicalis by two fold serial microbroth dilution method; type: functional; method in brief: as §2
Aspergillus fumigatus = assay: Antifungal activity against Aspergillus fumigatus by two fold serial microbroth dilution method; type: functional; method in brief: as §2
[10] = Cytotoxicity against human A549 cells assessed as cell viability at 64 ug/ml incubated for 24 hrs by MTT assay relative to control; type: cell-based; conditions: read-out: Activity
Method in brief: (§3)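 A549 lung cancer cells and BEAS-2B normal lung epithelial cells were exposed to the compound at a range of concentrations up to 64 μg/mL for 24 h. Viability was read by colorimetric MTT cell proliferation assay. Doxorubicin at 0.5 µM served as positive control.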

[11] = Cytotoxicity against human BEAS2B cells assessed as cell viability at 64 ug/ml incubated for 24 hrs by MTT assay relative to control; type: cell-based; conditions: BEAS-2B cells, read-out: Activity; method in brief: as §3
Enterococcus faecalis [12] = assay: Antibacterial activity against Enterococcus faecalis measured after 16 passages by microbroth dilution method; type: functional, organism-based
Enterococcus faecalis [13] = assay: Bactericidal activity against Enterococcus faecalis assessed as log10 reduction in CFU at MIC to 6XMIC by time kill kinetics analysis; type: functional
Method in brief: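 E. faecalis was exposed to the compound at MIC and 6 × MIC. Viable counts (log CFU/mL) were followed over time.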

Enterococcus faecalis [14] = assay: Induction of cell membrane permeabilization in Enterococcus faecalis at 12XMIC measured after 60 mins by PI staining based fluorescence assay; type: organism-based
Method in brief: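 E. faecalis cells were treated with the compound at 12 × MIC in the presence of propidium iodide, which enters only compromised cells and fluoresces on binding dsDNA. Fluorescence at 617 nm was followed over time, to about 120 min.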

DNA [15] = assay: Binding affinity to Enterococcus faecalis DNA assessed as hyperchromic effect by UV-visible spectrophotometric method; type: nucleic-acid assay
DNA [16] = assay: Binding affinity to Enterococcus faecalis DNA assessed as decrease in maximum absorption of DNA-NR complex at 530 nm by neutral red dye based absorption spectral assay; type: nucleic-acid assay
Albumin = Albumin (Homo sapiens, UniProt P02768); assay: Binding affinity to HSA by UV-visible spectrophotometric method; type: ADME; conditions: isolated protein
Chain of Albumin (P02768 whole entry): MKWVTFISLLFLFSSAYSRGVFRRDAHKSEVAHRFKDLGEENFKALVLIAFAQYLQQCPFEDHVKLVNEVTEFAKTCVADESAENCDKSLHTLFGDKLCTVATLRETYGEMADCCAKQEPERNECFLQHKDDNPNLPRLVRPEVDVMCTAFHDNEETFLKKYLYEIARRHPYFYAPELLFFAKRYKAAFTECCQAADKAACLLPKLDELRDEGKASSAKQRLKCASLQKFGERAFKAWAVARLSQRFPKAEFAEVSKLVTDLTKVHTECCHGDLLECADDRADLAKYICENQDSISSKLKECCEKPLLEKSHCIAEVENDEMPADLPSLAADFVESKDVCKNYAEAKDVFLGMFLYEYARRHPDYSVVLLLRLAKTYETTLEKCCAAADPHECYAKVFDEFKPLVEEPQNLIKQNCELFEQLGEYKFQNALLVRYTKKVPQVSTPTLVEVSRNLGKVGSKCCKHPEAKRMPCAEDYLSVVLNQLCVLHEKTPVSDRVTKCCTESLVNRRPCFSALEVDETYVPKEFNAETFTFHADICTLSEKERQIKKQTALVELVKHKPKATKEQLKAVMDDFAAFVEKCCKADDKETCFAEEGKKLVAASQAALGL

DNA [17] = assay: Binding affinity to Enterococcus faecalis DNA assessed as blue shift by UV-visible spectrophotometric method; type: nucleic-acid assay
DNA [18] = assay: Binding affinity to Enterococcus faecalis DNA assessed as increase in absorption peak at 460 nm by neutral red dye based absorption spectral assay; type: nucleic-acid assay

For Cc1nccn1-c1ccnc(NS(=O)(=O)c2ccc(N)cc2)n1, the MIC (Staphylococcus aureus [1]) was 128 µg/mL (≈ 387 µM), the MIC (Staphylococcus aureus [2]) was 256 µg/mL (≈ 775 µM) and the MIC (Staphylococcus aureus [3]) was 256 µg/mL (≈ 775 µM). It also gave an MIC (Enterococcus faecalis [4]) of 128 µg/mL (≈ 387 µM), an MIC (Klebsiella pneumoniae) of 512 µg/mL (≈ 1550 µM) and an MIC (Escherichia coli [5]) of 128 µg/mL (≈ 387 µM). The MIC (Escherichia coli [6]) was 256 µg/mL (≈ 775 µM), the MIC (Pseudomonas aeruginosa [7]) was 128 µg/mL (≈ 387 µM) and the MIC (Pseudomonas aeruginosa [8]) was 256 µg/mL (≈ 775 µM). For the same compound, the MIC (Acinetobacter baumannii) was 256 µg/mL (≈ 775 µM) and the MIC (Staphylococcus aureus [9]) was 256 µg/mL (≈ 775 µM).

For Nc1ccc(S(=O)(=O)Nc2nccc(-n3ccc4cc(Br)ccc43)n2)cc1, the MIC (Staphylococcus aureus [1]) was 4 µg/mL (≈ 9 µM), the MIC (Staphylococcus aureus [2]) was 64 µg/mL (≈ 144 µM) and the MIC (Staphylococcus aureus [3]) was 2 µg/mL (≈ 4.5 µM). For the same compound, the MIC (Enterococcus faecalis [4]) was 4 µg/mL (≈ 9 µM), the MIC (Klebsiella pneumoniae) was 32 µg/mL (≈ 72 µM) and the MIC (Escherichia coli [5]) was 4 µg/mL (≈ 9 µM). The MIC (Escherichia coli [6]) was 2 µg/mL (≈ 4.5 µM), the MIC (Pseudomonas aeruginosa [7]) was 4 µg/mL (≈ 9 µM) and the MIC (Pseudomonas aeruginosa [8]) was 4 µg/mL (≈ 9 µM). For the same compound, the MIC (Acinetobacter baumannii) was 128 µg/mL (≈ 288 µM), the MIC (Candida albicans) was 2 to 8 µg/mL (≈ 4.5 to 18 µM) and the MIC (Candida tropicalis) was 2 to 8 µg/mL (≈ 4.5 to 18 µM). The MIC (Aspergillus fumigatus) was 2 to 8 µg/mL (≈ 4.5 to 18 µM) and the MIC (Staphylococcus aureus [9]) was 16 µg/mL (≈ 36 µM).

Compound Nc1ccc(S(=O)(=O)Nc2nccc(-n3ccnc3)n2)cc1 has an MIC (Staphylococcus aureus [1]) of 32 µg/mL (≈ 101 µM), an MIC (Staphylococcus aureus [2]) of 128 µg/mL (≈ 405 µM) and an MIC (Staphylococcus aureus [3]) of 256 µg/mL (≈ 809 µM). For the same compound, the MIC (Enterococcus faecalis [4]) was 128 µg/mL (≈ 405 µM), the MIC (Klebsiella pneumoniae) was 256 µg/mL (≈ 809 µM) and the MIC (Escherichia coli [5]) was 256 µg/mL (≈ 809 µM). For the same compound, the MIC (Escherichia coli [6]) was 256 µg/mL (≈ 809 µM), the MIC (Pseudomonas aeruginosa [7]) was 128 µg/mL (≈ 405 µM) and the MIC (Pseudomonas aeruginosa [8]) was 256 µg/mL (≈ 809 µM). It also gave an MIC (Acinetobacter baumannii) of 64 µg/mL (≈ 202 µM) and an MIC (Staphylococcus aureus [9]) of 128 µg/mL (≈ 405 µM).

Work on Nc1ccc(S(=O)(=O)Nc2nccc(-n3cncn3)n2)cc1 yielded an MIC (Staphylococcus aureus [1]) of 128 µg/mL (≈ 403 µM), an MIC (Staphylococcus aureus [2]) of 512 µg/mL (≈ 1610 µM) and an MIC (Staphylococcus aureus [3]) of 256 µg/mL (≈ 807 µM). For the same compound, the MIC (Enterococcus faecalis [4]) was 256 µg/mL (≈ 807 µM), the MIC (Klebsiella pneumoniae) was 32 µg/mL (≈ 101 µM) and the MIC (Escherichia coli [5]) was 128 µg/mL (≈ 403 µM). For the same compound, the MIC (Escherichia coli [6]) was 256 µg/mL (≈ 807 µM), the MIC (Pseudomonas aeruginosa [7]) was 4 µg/mL (≈ 12.6 µM) and the MIC (Pseudomonas aeruginosa [8]) was 32 µg/mL (≈ 101 µM). For the same compound, the MIC (Acinetobacter baumannii) was 128 µg/mL (≈ 403 µM), the MIC (Candida albicans) was 8 µg/mL (≈ 25.2 µM) and the MIC (Staphylococcus aureus [9]) was 64 µg/mL (≈ 202 µM).

For Nc1ccc(S(=O)(=O)Nc2nccc(-n3ccc4cc([N+](=O)[O-])ccc43)n2)cc1, the MIC (Staphylococcus aureus [1]) was 16 µg/mL (≈ 39 µM), the MIC (Staphylococcus aureus [2]) was 32 µg/mL (≈ 78 µM) and the MIC (Staphylococcus aureus [3]) was 4 µg/mL (≈ 9.75 µM). It also gave an MIC (Enterococcus faecalis [4]) of 8 µg/mL (≈ 19.5 µM), an MIC (Klebsiella pneumoniae) of 32 µg/mL (≈ 78 µM) and an MIC (Escherichia coli [5]) of 8 µg/mL (≈ 19.5 µM). The MIC (Escherichia coli [6]) was 128 µg/mL (≈ 312 µM), the MIC (Pseudomonas aeruginosa [7]) was 16 µg/mL (≈ 39 µM) and the MIC (Pseudomonas aeruginosa [8]) was 8 µg/mL (≈ 19.5 µM). It also gave an MIC (Acinetobacter baumannii) of 128 µg/mL (≈ 312 µM), an MIC (Candida albicans) of 2 to 8 µg/mL (≈ 4.87 to 19.5 µM) and an MIC (Candida tropicalis) of 2 to 8 µg/mL (≈ 4.87 to 19.5 µM). The MIC (Aspergillus fumigatus) was 2 to 8 µg/mL (≈ 4.87 to 19.5 µM) and the MIC (Staphylococcus aureus [9]) was 64 µg/mL (≈ 156 µM).

Compound Nc1ccc(S(=O)(=O)Nc2nccc(-n3cnc4ccccc43)n2)cc1 has an MIC (Staphylococcus aureus [1]) of 8 µg/mL (≈ 21.8 µM), an MIC (Staphylococcus aureus [2]) of 256 µg/mL (≈ 699 µM) and an MIC (Staphylococcus aureus [3]) of 512 µg/mL (≈ 1400 µM). The MIC (Enterococcus faecalis [4]) was 256 µg/mL (≈ 699 µM), the MIC (Klebsiella pneumoniae) was 256 µg/mL (≈ 699 µM) and the MIC (Escherichia coli [5]) was 128 µg/mL (≈ 349 µM). For the same compound, the MIC (Escherichia coli [6]) was 256 µg/mL (≈ 699 µM), the MIC (Pseudomonas aeruginosa [7]) was 512 µg/mL (≈ 1400 µM) and the MIC (Pseudomonas aeruginosa [8]) was 256 µg/mL (≈ 699 µM). It also gave an MIC (Acinetobacter baumannii) of 512 µg/mL (≈ 1400 µM) and an MIC (Staphylococcus aureus [9]) of 256 µg/mL (≈ 699 µM).

Work on Nc1ccc(S(=O)(=O)Nc2nccc(-n3ccc4ccccc43)n2)cc1 yielded an MIC (Staphylococcus aureus [1]) of 2 µg/mL (≈ 5.47 µM), an MIC (Staphylococcus aureus [2]) of 32 µg/mL (≈ 87.6 µM) and an MIC (Staphylococcus aureus [3]) of 4 µg/mL (≈ 10.9 µM). It also gave an MIC (Enterococcus faecalis [4]) of 1 µg/mL (≈ 2.74 µM), an MIC (Klebsiella pneumoniae) of 32 µg/mL (≈ 87.6 µM) and an MIC (Escherichia coli [5]) of 32 µg/mL (≈ 87.6 µM). The MIC (Escherichia coli [6]) was 32 µg/mL (≈ 87.6 µM), the MIC (Pseudomonas aeruginosa [7]) was 8 µg/mL (≈ 21.9 µM) and the MIC (Pseudomonas aeruginosa [8]) was 1 µg/mL (≈ 2.74 µM). For the same compound, the MIC (Candida albicans) was 2 to 8 µg/mL (≈ 5.47 to 21.9 µM), the MIC (Candida tropicalis) was 2 to 8 µg/mL (≈ 5.47 to 21.9 µM) and the MIC (Aspergillus fumigatus) was 2 to 8 µg/mL (≈ 5.47 to 21.9 µM). The viability at 24 h, 64 ug/ml [10] was 70%, the viability at 24 h, 64 ug/ml [11] was 70% and the Activity (Enterococcus faecalis [12]) was “Active”. The Activity (Enterococcus faecalis [13]) was greater than 3 log10CFU/ml, the Activity (Enterococcus faecalis [14]) was “Active” and the Activity (DNA [15]) was “Active”. For the same compound, the Activity (DNA [16]) was “Active”, the Activity (Albumin) was “Active” and the MIC (Staphylococcus aureus [9]) was 8 µg/mL (≈ 21.9 µM). For the same compound, the Activity (DNA [17]) was “Active” and the Activity (DNA [18]) was “Active”.
